STAT3 inh-1 = IL-6 driven STAT3 reporter inhibitors, primary screen, U3A cells, luciferase, luminescence, MLSCN library. inhibition, % at 5.5 µM. hit rate 0.89% among 190,000. IL-6 STAT3-luciferase reporter; host cell line lacks STAT1;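 active = inhibition above the mean inhibition across all screened compounds plus 3 SD, cut at about 44% in these data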;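 note: 0% = DMSO only wells and 100% = 100 µM nifuroxazide control wells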
KCC2 mod = KCC2 cotransporter modulators, thallium flux, primary screen, cell-based, HEK293 KCC2, FluoZin-2 fluorescence, MLSMR; KCC2 cells, thallium flux FluoZin-2 fluorescence; hit rate 2.2% among 190,000; Solute carrier family 12 member 5 (Homo sapiens), Q9H2X9; B-score of Tl+ flux slope (higher = more flux/activation; lower = inhibition) at 10 µM;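 active = thallium flux slope and its plate-corrected score both differing from the plate sample mean at a set confidence after two filtering rounds, in either direction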;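 note: slope of fluorescence scaled to starting intensity during 10 to 20 s after thallium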
STAT1 act = STAT1 signaling activators, primary screen, cell-based, HTS, luciferase reporter; NIH 3T3 STAT1-luciferase reporter, IFN-gamma, luminescence; 100% = IFN-gamma alone, no compound; activation (% of control), % at 5.5 µM; hit rate 2.6% among 200,000;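 active = activation above the screen-wide mean activation plus 3 SD, cut at about 130% in these data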;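 note: raw ratio to IFN-gamma control signal so 100% means no change and 0% no light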
HSV replic up = enhancers of HSV replication in host cells, fold increase, host cell viability; maximum fold increase; HSV replication augmentation in cells; hit rate 0.005% among 220,000; in the data active = maximum fold increase above about 1.5; tested in PC3 cells
STAT1 inh = STAT1 signaling inhibitors, primary screen, cell-based, HTS, luciferase reporter. NIH 3T3 STAT1-luciferase reporter, IFN-gamma, luminescence. inhibition, % at 5.5 µM. hit rate 0.35% among 200,000;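 active = inhibition above a set limit, the mean inhibition across all tested compounds plus 3 SD, cut at about 34% in these data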;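 note: 0% = IFN-gamma with DMSO and 100% = IFN-gamma with 300 µM nifuroxazide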
STAT3 activator = IL-6 driven STAT3 reporter potentiators, primary screen, U3A cells, luciferase, luminescence, MLSCN library | IL-6 STAT3-luciferase reporter; 100% = signal with IL-6 EC80 alone | activation (% of control), % at 5.6 µM | hit rate 0.91% among 190,000;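 active = activation above the screen-wide mean of compound activation plus 3 SD, cut at about 130% in these data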;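 note: 0% = background luminescence of wells with medium and substrate only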
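Test system: STAT3-luciferase reporter U3A cells; Detection: reporter luminescence signal; Times: 1 h compound pre-exposure, 6 h IL-6 stimulation, 37 °C; Benchmarks: IL-6-only high control; Also added: IL-6 stimulus at 33 ng/mL final.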
STAT3 inh-2 = STAT3 reporter inhibitors, retest of hits, confirmation, U3A cells, luciferase, luminescence | IL-6 STAT3 luciferase reporter; cell line lacks STAT1 | inhibition, % at 5.7 µM | shares compounds with STAT3 inh-1 | hit rate 45% among 1,200 | AID 1265, 2008;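 active = inhibition above the hit cutoff computed for the primary STAT3 screen, cut at about 44% in these data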;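 note: 0% = IL-6 plus DMSO and 100% = IL-6 plus nifuroxazide control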
NFkB inh STAT3ct = NF-kB reporter inhibitors in human cells, confirmation, counter-screen for STAT3 inhibitor project, cell-based, HEK293T, luciferase, TNF-alpha stimulus. shares compounds with STAT3 inh-1. TNF-alpha induced. inhibition, % at 5.7 µM. hit rate 36% among 1,200. AID 1308, 2008;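 active = inhibition above the mean of solvent-only control wells plus 3 SD, cutoff set per campaign, cut at about 13% in these data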;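 note: 0% = TNF-alpha with DMSO and 100% = TNF-alpha with MG high control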
STAT1 inh STAT3c = STAT1 reporter inhibitors, IFN-gamma induced, confirmation, counter-screen for STAT3 inhibitor project, cell-based, NIH 3T3, luciferase luminescence; shares compounds with STAT3 inh-1; hit rate 27% among 1,200; inhibition, % at 5.7 µM; NIH 3T3 STAT1-luciferase reporter;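 active = inhibition above the mean plus 3 SD of solvent-only control wells, limit set per screening run, cut at about 16% in these data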;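 note: 0% = DMSO with IFN-gamma and 100% = nifuroxazide control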
The depositor's hits bear a star; i = inactive; ? = inconclusive; / = no result shown. The list is not random: actives were taken first. Their share in the collection is about 5.5%.

SMILES	STAT3 inh-1	KCC2 mod	STAT1 act	HSV replic up	STAT1 inh	STAT3 activator	STAT3 inh-2	NFkB inh STAT3ct	STAT1 inh STAT3c
CCCCC1CCC(c2nc(-c3ccccn3)no2)CC1 (stereo unspecified)	72*	0.5	102	i	-3	45	22	-39	-85
C=CCc1ccc(OCCOCCOc2cccc3cccnc23)c(OC)c1	-4	-1	91	i	10	104	/	/	/
CC1(C)CC(=O)c2ccc(OCc3ccc([N+](=O)[O-])cc3)cc2O1	/	-0.69	/	i	/	/	/	/	/
COc1cccc([C@@H]2Oc3ccc(OC)cc3C(=O)[C@H]2O)c1	3	1.2	98	i	3	95	/	/	/
COCCn1c(C)cc(C(=O)COC(=O)c2ccc[nH]c2=O)c1C	48*	0.35	75	i	28	59	2	-4	-14
COc1ccc(NS(=O)(=O)c2ccc(NC(=O)c3ccc(CN4CCOCC4)cc3)cc2)cc1	73*	-0.65	81	i	20	39	66*	16*	14
COc1ccc(N=CC2=C(O)c3ccccc3C2=O)cc1	92*	/	96	i	15	23	12	25*	-133
CCN=c1scc(-c2ccc3c(c2)NC(=O)CO3)n1N=C1CCCC1	73*	-1.4	88	i	13	43	64*	14*	13
COc1cccc(-c2cc(C(=O)NCCCn3ccnc3)c3ccccc3n2)c1	7	1.2	98	i	2	97	/	/	/
O=C(Nc1ccc(NC(=O)c2ccco2)nc1)c1ccco1	54*	0.13	99	i	-1	57	5	-22	-62
Cc1cccc(C)c1NC1=NCCCCC1	4	-0.2	98	i	-1	101	/	/	/
CSc1ccc(/C=N/NC(=O)COc2ccc(Br)cc2Cl)cc1	-6	-0.047	98	i	2	102	/	/	/
Cc1nc2ccccc2cc1OCc1ccc(Cl)cc1	71*	-0.46	89	i	12	46	80*	13*	4
Cc1nnsc1SCCNC(=O)c1ccc(F)cc1	11	/	105	i	-6	96	/	/	/
Cn1cc(/C=N/NC(=O)c2ccc(C#N)cc2F)c2ccccc21	6	-0.28	97	i	-1	99	/	/	/
COc1ccccc1NC(=O)CC1C(=O)Nc2ccccc2N1C(=O)c1ccccc1 (stereo unspecified)	9	0.47	97	i	1	98	/	/	/
CCOC(=O)N1CCN(C(=O)C2CCCN(Cc3nc(-c4ccc(Cl)cc4)oc3C)C2)CC1 (stereo unspecified)	74*	-2	90	/	11	43	60*	23*	-16
CCN(CC)c1ccc(/C=C/c2nc3ccccc3s2)cc1	66*	/	79	?	23	50	23	-8	-91
COc1ccc(CCNC(=O)Cc2c(Cl)cccc2Cl)cc1	7	0.016	99	i	2	98	/	/	/
Cc1ccc(Cl)cc1N1CCN(C(=O)COc2ccc(S(=O)(=O)NC(C)C)cc2)CC1	60*	/	90	i	11	55	49*	10	10
CCN(CC)C(=O)c1ccc(S(=O)(=O)N2CCC(c3nc4ccccc4s3)CC2)cc1	67*	-1.8	84	i	22	46	51*	11	18*
CC(=O)Nc1cc(C)c(S(C)(=O)=O)c(C)c1	7	0.5	104	i	-4	96	/	/	/
O=C(O)c1ccc(Cl)c(NC(=S)NC(=O)c2ccccc2[N+](=O)[O-])c1	1	-0.019	105	i	-9	103	/	/	/
COC(=O)C(Cc1ccc(O)cc1)NC(=O)c1ccccc1 (stereo unspecified)	-4	/	103	i	-3	103	/	/	/
O=C(NCCC1=CCCCC1)c1ccc(Cl)cc1	47*	/	99	i	0	64	4	-28	-113
SMILES	STAT3 inh-1	KCC2 mod	STAT1 act	HSV replic up	STAT1 inh	STAT3 activator	STAT3 inh-2	NFkB inh STAT3ct	STAT1 inh STAT3c
OC1(c2ccc(OC(F)F)cc2)CSC(=Nc2cccnc2)N1C1CC1 (stereo unspecified)	53*	/	87	i	15	60	40	3	10
COc1ccc(Cl)cc1NC(=O)COC(=O)/C=C/c1c(C)nn(C2CCS(=O)(=O)C2)c1Cl (stereo unspecified)	46*	0.13	90	i	11	66	32	1	-5
CCCCn1c(CNC(=O)CCC)nc2ccccc21	3	-0.0083	95	i	6	102	/	/	/
C=COCCNC(=S)N1CCOCCOCCN(C(=S)NCCOC=C)CCOCCOCC1	10	-0.1	102	i	-3	96	/	/	/
CC(=O)c1cn(CC(=O)Nc2cccc(C)c2C)c2ccccc12	49*	-0.56	72	i	29	60	44*	15*	23*
N/C(=N\N=C\c1cccc(O)c1)c1nonc1N	63*	-1.2	105	i	-7	49	27	-6	-2
Cc1cc(C(=O)CSc2nc(N)cc(=O)[nH]2)c(C)n1-c1ccc(OC(F)F)cc1	64*	-0.58	70	i	32	49	74*	19*	25*
O=C(Cn1cnc2c(nnn2Cc2ccc(Cl)cc2)c1=O)c1ccccc1	/	-2.6	93	i	7	/	/	/	/
Cn1nc(CC(=O)Nc2cccc3ncccc23)c2ccccc2c1=O	46*	/	89	i	12	66	33	5	17*
O=C1CC(C(=O)Nc2cccc3ccccc23)C2(CCCC2)O1 (stereo unspecified)	-22	1.1	99	i	1	124	/	/	/
O=C(Nc1ccc(Cc2ccncc2)cc1)c1ccc(S(=O)(=O)N2CCOCC2)cc1	70*	-1.3	87	i	14	45	57*	12	12
CCOc1ccc(-c2noc(CCC(=O)O)n2)cc1	59*	0.8	79	i	23	55	40	24*	10
O=C(NCc1ccc(Cl)cc1)c1ccc2nc[nH]c2c1	13	0.014	95	i	6	89	/	/	/

Source: PubChem BioAssay
